Screening data (PubChem BioAssay)
pCIP destab – p/CIP-EGFP fusion destabilizers, primary screen, fluorescence, F442A cells. decrease of EGFP signal, % at 10 µM. Q05BA5. AID 1984, 2009. 16 h. actives 0.01% (n = 290,000);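 active = EGFP signal decrease of at least 30% at 10 µM or well 3 SD below plate mean, unless failing retest; inactive = the rest, including hits failing retest or dose response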
MsrA inh – bovine MsrA enzyme inhibitors, primary screen, biochemical, absorbance, HTS; Methionine sulfoxide reductase A (Bos taurus); purified bovine MsrA, absorbance read-out; inhibition, % at 15.5 µM; actives 0.75% (n = 360,000); AID 651718, 2012; in the data active = inhibition above about 4.5%;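 note: 0% = vehicle wells with enzyme and 100% = reference inhibitor wells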
bovine MsrA act – bovine MsrA enzyme activators, primary screen, biochemical, absorbance, HTS | Methionine sulfoxide reductase A (Bos taurus) | purified bovine MsrA, absorbance read-out | activation, % at 10.6 µM | actives 0.3% (n = 360,000) | AID 602163, 2012; in the data active = activation above about 7.5%;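 note: 0% = vehicle and 100% = reference activator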
SKN-1 inh – suppressors of acrylamide-induced Pgst-4::GFP reporter in worms, primary screen, SKN-1 inhibitor project, whole organism, uHTS, GFP/RFP fluorescence ratio, strain VP596; C. elegans VP596 Pgst-4::GFP/RFP ratio, 24 h; actives 0.49% (n = 360,000); inhibition, % at 21.8 µM;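 active = interference check ratio from 0.5 to 1.5 plus GFP to RFP signal ratio inhibition reaching or exceeding a fixed threshold, cut at about 30% in these data, passing the limit was not always enough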
MT1-MMP act inh – blockers of MT1-MMP proenzyme processing, primary screen, HT1080 RFP-PRO-GFP cells, GFP/RFP fluorescence. GFP/RFP ratio change, % at 20 µM. GFP/RFP ratio fluorescence, overnight; percent of plate control window, DMSO zero. Matrix metalloproteinase-14 (Homo sapiens), P50281. actives 0.061% (n = 360,000);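 active = GFP/RFP ratio change of at least 30% with cell ATP level not reduced by more than half and red fluorescence within 50% of control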
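Read-out: GFP/RFP fluorescence ratio; Test system: RFP-PRO-GFP reporter HT1080 cells; Compound dosing: single-point 20 µM compound, 1% DMSO; Times: overnight compound exposure at 37 °C.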
Starred values were filed as active, the others as inactive; / = no result given. In the library only some 1.6% were active in any assay of this set; here they are far more common.

SMILES | pCIP destab | MsrA inh | bovine MsrA act | SKN-1 inh | MT1-MMP act inh
COC(=O)[C@]12C[C@H](CC(=O)NCc3ccccc3)C(=O)N(Cc3ccccc3)C1=C[C@H](C(C)(C)C)O[C@@H]2C | / | 0 | / | / | /
BrC(=C\c1ccccc1)/C=N/Nc1ccc2nncn2n1 | -9 | 4.5* | -5 | 8 | 7
COc1ccc(/C=N/Nc2cc(C)nc(N)n2)cc1 | -13 | 4 | -1 | 7 | -1
C[C@H]1CN(C(=O)OC(C)(C)C)CCN1c1ccc(Br)c(C#N)c1 | / | 0 | / | / | /
CN(C)CCCNc1nc(-c2ccc(Cl)cc2)nc2ccccc12 | 9 | 6.0* | -2 | 19 | -9
CCOC(=O)C1=C(COC(=O)c2ccc(Cl)cc2[N+](=O)[O-])NC(=O)NC1C (stereo not drawn) | / | -1 | -7 | 34* | -3
CCCN1CCCCC(NC(=O)COCc2ccccc2)C1=O (stereo not drawn) | / | 1 | / | / | /
O=C(/C=C(\Nc1cccc(OC(F)F)c1)c1ccccc1)c1ccccc1 | / | 2 | / | / | /
Cc1cc(O)c(C(C)C)cc1NC(=O)Nc1ccc([N+](=O)[O-])cc1 | / | 2 | -7 | 44* | -1
O=C(Nc1ccc(Cl)cc1)C(c1ccccc1)N(CCO)CCO (stereo not drawn) | -16 | 0 | -2 | 37* | 1
CCCCCCC12C(=Cc3cc(C)ccc31)c1ccccc1C(CC(=O)NCc1ccccc1)N2C(=O)OC (stereo not drawn) | / | 1 | / | / | /
C#CCN1C=C(C(=O)OCC)C(C)NS1(=O)=O (stereo not drawn) | / | 0 | -1 | -2 | 1
CCCCOc1ccc(C(=O)NC2CCCCN(C)C2=O)cc1 (stereo not drawn) | / | 0 | / | / | /
Cc1ccc(NC(=O)C(=O)c2ccc(C)cc2)cc1 | -3 | 1 | 3 | 37* | -1
CC(C)[C@@H]1CC[C@@H](C)C[C@H]1OC[B-](F)(F)F | / | 0 | / | / | /
CCc1cc2c(nc1CC)CCCN2S(=O)(=O)c1ccccc1 | / | 0 | / | / | /
c1ccc2nc(-c3nc4ccccc4o3)ccc2c1 | -3 | 3 | -5 | 80* | -10
O=C(NCCCN1CCN(CCCNC(=O)c2ccc3c(c2)OCO3)CC1)c1ccc2c(c1)OCO2 | -6 | -1 | -1 | -5 | 2
C[C@@]12C(=O)N(Cc3ccc(-c4ccccc4)cc3)CC(=O)N1[C@H](/C=C/c1ccccc1)[C@@H]1C(=O)N(c3ccccc3)C(=O)[C@@H]12 | -6 | 1 | 0 | 39* | 6
O=C(CC(c1ccccc1)c1ccccc1)NCCOCc1ccccc1 | 15 | -1 | -4 | -1 | 0
Cc1cc(C)nc(NC2=NCC(=O)N2c2ccccc2)n1 | 1 | 2 | -6 | -9 | 3
Cc1cc(N2CCNC[C@@H]2C)ccc1N1CCN(Cc2ccccc2)[C@H](C)C1 | / | 0 | / | / | /
CCC1CSC(Nc2ccc(C(=O)/C=C/c3cccc(C)c3)cc2)=N1 (stereo not drawn) | -6 | 0 | -1 | 54* | -10
Clc1ccccc1-c1nc(-c2ccncc2)no1 | 0 | 1 | -1 | 46* | -2
c1ccc(OCc2cc(-c3ccccc3)no2)cc1 | 11 | 2 | -3 | 45* | 1
COC(=O)C1=C(C)N(Cc2ccccc2C(F)(F)F)C(=NCc2cccc(C(F)(F)F)c2)NC1c1ccc(F)cc1 (stereo not drawn) | / | -3 | / | / | /
Cc1c(Cl)c(-c2n[nH]c(=S)n2-c2ccc(F)cc2)nn1C | 4 | 0 | -5 | 30* | -6
O=C(O)c1cc2c(ccc3ccccc32)oc1=O | 2 | 2 | -6 | -13 | 0
Fc1ccc(Cn2nnc(-c3ccc(CN4CCOCC4)cc3)n2)cc1 | -7 | 0 | -6 | 36* | 0
CN(C)c1cccc2c(S(=O)(=O)NCC3CCN(C(=O)C(=O)c4cccs4)CC3)cccc12 | / | 1 | / | / | /
